Test results taken from ChEMBL document CHEMBL5724801, “EUbOPEN Chemogenomics Library - Multiplex” (2024).
Where “and” joins values, the source holds several entries; their conditions need not be identical. Identical values can stand only once.

System: HEK-293T
Test: Multiplex assay against HEK293T
Assay type: toxicity, cell-based
Settings: human
How it was run: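 Cells stained live at seeding with Hoechst33342, BioTracker Green Microtubule Cytoskeleton Dye, MitoTracker Red and Annexin V Alexa Fluor 680 were imaged on a CQ1 microscope at 37°C and 5% CO2 after compound addition. Their classification by CellPathfinder machine-learning gating ran from Hoechst high-intensity objects versus normal cells, to healthy, pyknosed or fragmented nuclei among normal cells, to mitotic or apoptotic among pyknosed cells. Tubulin, mitochondrial-mass and membrane-permeability phenotypes are per cents of healthy-nucleus cells.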

[1] = 12 h, 1 µM, compound concentration 1 uM
[2] = 12 h, 10 µM, compound concentration 10 uM
[3] = 24 h, 1 µM, compound concentration 1 uM
[4] = 24 h, 10 µM, compound concentration 10 uM
[5] = 48 h, 1 µM, compound concentration 1 uM
[6] = 48 h, 10 µM, compound concentration 10 uM

CN(C)C(=O)Cn1cc(-c2ccc(-c3cncc4ccccc34)cc2)cn1
Population Apoptotic (%) [1]: 52% and 40% | Population Fragmented Nuclei (%) [1]: 5% and 4% | Population Healthy Nuclei (%) [1]: 81% and 80% | Population Hoechst High Intensity Objects (%) [1]: 7% and 2% | Population Membrane Permeable-Phenotype (%) [1]: 0% | Population Mitochondria Different-Phenotype (%) [1]: 50% and 58% | Population Mitotic Cells (%) [1]: 47% and 59% | Population Normal (%) [1]: 92% and 97% | Population Pyknosed Nuclei (%) [1]: 12% and 14% | Population Tubulin-Different-Phenotype (%) [1]: 35% and 23% | Total Cell Count [1]: 411 and 337 | Population Apoptotic (%) [2]: 48% and 69% | Population Fragmented Nuclei (%) [2]: 8% | Population Healthy Nuclei (%) [2]: 73% and 76% | Population Membrane Permeable-Phenotype (%) [2]: 0% | Population Mitochondria Different-Phenotype (%) [2]: 65% and 69% | Population Mitotic Cells (%) [2]: 51% and 30% | Population Normal (%) [2]: 93% and 80% | Population Pyknosed Nuclei (%) [2]: 17% and 15% | Population Tubulin-Different-Phenotype (%) [2]: 47% and 43% | Total Cell Count [2]: 264 and 321 | Population Apoptotic (%) [3]: 47% and 40% | Population Fragmented Nuclei (%) [3]: 10% and 6% | Population Healthy Nuclei (%) [3]: 79% and 82% | Population Hoechst High Intensity Objects (%) [3]: 6% and 7% | Population Membrane Permeable-Phenotype (%) [3]: 0% | Population Mitochondria Different-Phenotype (%) [3]: 38% and 45% | Population Mitotic Cells (%) [3]: 52% and 60% | Population Normal (%) [3]: 93% and 92% | Population Pyknosed Nuclei (%) [3]: 10% | Population Tubulin-Different-Phenotype (%) [3]: 24% and 23% | Total Cell Count [3]: 498 and 355 | Population Apoptotic (%) [4]: 48% and 45% | Population Fragmented Nuclei (%) [4]: 9% and 10% | Population Healthy Nuclei (%) [4]: 75% | Population Hoechst High Intensity Objects (%) [4]: 6% and 14% | Population Membrane Permeable-Phenotype (%) [4]: 0% | Population Mitochondria Different-Phenotype (%) [4]: 65% and 53% | Population Mitotic Cells (%) [4]: 51% and 54% | Population Normal (%) [4]: 93% and 85% | Population Pyknosed Nuclei (%) [4]: 14% and 13% | Population Tubulin-Different-Phenotype (%) [4]: 44% and 30% | Total Cell Count [4]: 283 and 362 | Population Apoptotic (%) [5]: 35% and 60% | Population Fragmented Nuclei (%) [5]: 19% and 11% | Population Healthy Nuclei (%) [5]: 74% and 82% | Population Hoechst High Intensity Objects (%) [5]: 8% and 5% | Population Membrane Permeable-Phenotype (%) [5]: 1% and 0% | Population Mitochondria Different-Phenotype (%) [5]: 40% and 32% | Population Mitotic Cells (%) [5]: 64% and 39% | Population Normal (%) [5]: 91% and 94% | Population Pyknosed Nuclei (%) [5]: 6% and 5% | Population Tubulin-Different-Phenotype (%) [5]: 25% and 17% | Total Cell Count [5]: 554 and 430 | Population Apoptotic (%) [6]: 66% and 59% | Population Fragmented Nuclei (%) [6]: 23% | Population Healthy Nuclei (%) [6]: 63% and 70% | Population Hoechst High Intensity Objects (%) [6]: 11% and 8% | Population Membrane Permeable-Phenotype (%) [6]: 0% | Population Mitochondria Different-Phenotype (%) [6]: 56% and 43% | Population Mitotic Cells (%) [6]: 33% and 40% | Population Normal (%) [6]: 88% and 91% | Population Pyknosed Nuclei (%) [6]: 12% and 6% | Population Tubulin-Different-Phenotype (%) [6]: 30% and 23% | Total Cell Count [6]: 379 and 429

Cc1cccc(NC(=O)CN2CCC(c3ccccn3)CC2)c1.Cl.Cl
Population Apoptotic (%) [1]: 34% and 46% | Population Fragmented Nuclei (%) [1]: 7% and 5% | Population Healthy Nuclei (%) [1]: 76% and 82% | Population Hoechst High Intensity Objects (%) [1]: 5% and 3% | Population Membrane Permeable-Phenotype (%) [1]: 0% | Population Mitochondria Different-Phenotype (%) [1]: 54% | Population Mitotic Cells (%) [1]: 65% and 53% | Population Normal (%) [1]: 94% and 96% | Population Pyknosed Nuclei (%) [1]: 15% and 11% | Population Tubulin-Different-Phenotype (%) [1]: 33% and 22% | Total Cell Count [1]: 348 and 277 | Population Apoptotic (%) [2]: 61% and 43% | Population Fragmented Nuclei (%) [2]: 6% and 10% | Population Healthy Nuclei (%) [2]: 71% and 70% | Population Hoechst High Intensity Objects (%) [2]: 9% and 14% | Population Membrane Permeable-Phenotype (%) [2]: 0% | Population Mitochondria Different-Phenotype (%) [2]: 63% and 79% | Population Mitotic Cells (%) [2]: 38% and 56% | Population Normal (%) [2]: 90% and 85% | Population Pyknosed Nuclei (%) [2]: 21% and 18% | Population Tubulin-Different-Phenotype (%) [2]: 50% and 35% | Total Cell Count [2]: 291 and 273 | Population Apoptotic (%) [3]: 32% and 45% | Population Fragmented Nuclei (%) [3]: 8% and 10% | Population Healthy Nuclei (%) [3]: 81% and 79% | Population Hoechst High Intensity Objects (%) [3]: 3% and 4% | Population Membrane Permeable-Phenotype (%) [3]: 0% | Population Mitochondria Different-Phenotype (%) [3]: 30% and 44% | Population Mitotic Cells (%) [3]: 67% and 54% | Population Normal (%) [3]: 96% and 95% | Population Pyknosed Nuclei (%) [3]: 9% and 10% | Population Tubulin-Different-Phenotype (%) [3]: 22% and 18% | Total Cell Count [3]: 451 and 339 | Population Apoptotic (%) [4]: 59% and 50% | Population Fragmented Nuclei (%) [4]: 8% and 11% | Population Healthy Nuclei (%) [4]: 74% and 75% | Population Hoechst High Intensity Objects (%) [4]: 7% | Population Membrane Permeable-Phenotype (%) [4]: 0% | Population Mitochondria Different-Phenotype (%) [4]: 60% and 64% | Population Mitotic Cells (%) [4]: 40% and 50% | Population Normal (%) [4]: 92% | Population Pyknosed Nuclei (%) [4]: 17% and 13% | Population Tubulin-Different-Phenotype (%) [4]: 38% and 26% | Total Cell Count [4]: 350 and 348 | Population Apoptotic (%) [5]: 30% and 46% | Population Fragmented Nuclei (%) [5]: 13% and 8% | Population Healthy Nuclei (%) [5]: 76% and 83% | Population Hoechst High Intensity Objects (%) [5]: 2% and 4% | Population Membrane Permeable-Phenotype (%) [5]: 0% | Population Mitochondria Different-Phenotype (%) [5]: 25% and 24% | Population Mitotic Cells (%) [5]: 69% and 53% | Population Normal (%) [5]: 97% and 95% | Population Pyknosed Nuclei (%) [5]: 9% and 8% | Population Tubulin-Different-Phenotype (%) [5]: 21% and 13% | Total Cell Count [5]: 688 and 524 | Population Apoptotic (%) [6]: 46% and 48% | Population Fragmented Nuclei (%) [6]: 13% and 16% | Population Healthy Nuclei (%) [6]: 75% and 76% | Population Hoechst High Intensity Objects (%) [6]: 4% and 2% | Population Membrane Permeable-Phenotype (%) [6]: 0% | Population Mitochondria Different-Phenotype (%) [6]: 45% and 37% | Population Mitotic Cells (%) [6]: 53% and 51% | Population Normal (%) [6]: 95% and 97% | Population Pyknosed Nuclei (%) [6]: 10% and 7% | Population Tubulin-Different-Phenotype (%) [6]: 26% and 20% | Total Cell Count [6]: 515 and 544
